Data: ChEMBL document CHEMBL1142265, “Discovery of 4-aryl-4H-chromenes as a new series of apoptosis inducers using a cell- and caspase-based HTS assay. Part 5: modifications of the 2- and 3-positions” (Bioorg Med Chem Lett, 2008)

Legend:
T47D [1] = assay: Growth inhibition of human T47D cells; assay type: functional
Method in brief: (§1)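 GI50 from a cell growth inhibition assay in T47D, HCT116 and SNU398 cells, run in 96-well format following an earlier protocol. Values are means of three or more experiments ± SEM.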

HCT-116 [2] = assay: Induction of apoptosis in human HCT116 cells assessed as caspase activation by HTS assay; assay type: functional, cell-based
HCT-116 [3] = assay: Growth inhibition of human HCT116 cells; assay type: functional; method in brief: as §1
SNU-398 [4] = assay: Induction of apoptosis in human SNU398 cells assessed as caspase activation by HTS assay; assay type: functional, cell-based
SNU-398 [5] = assay: Growth inhibition of human SNU398 cells; assay type: functional; method in brief: as §1
T47D [6] = assay: Induction of apoptosis in human T47D cells assessed as caspase activation by HTS assay; assay type: functional, cell-based
[7] = Inhibition of tubulin polymerization

| SMILES | GI50 (T47D [1]) [nM] | EC50 (HCT-116 [2]) [nM] | GI50 (HCT-116 [3]) [nM] | EC50 (SNU-398 [4]) [nM] | GI50 (SNU-398 [5]) [nM] | EC50 (T47D [6]) [nM] | IC50 [7] [nM] |
| --- | --- | --- | --- | --- | --- | --- | --- |
| COc1cc(C2C(C#N)=COc3c2ccc2[nH]ccc32)cc(Br)c1OC (stereo unspecified) | 73 | 66 | 53 | 52 | 34 | 47 | < 500 |
| CCOC(=O)C1=C(N)Oc2c(ccc3[nH]ccc23)C1c1cc(Br)c(OC)c(OC)c1 (stereo unspecified) | 3300 | 3000 | 4300 | 2200 | 1600 | 3200 |  |
| CCn1ccc2c3c(ccc21)C(c1cc(Br)c(OC)c(OC)c1)C(C#N)=CO3 (stereo unspecified) |  | 150 |  | 87 |  | 70 |  |
| COc1cc(C2C(C#N)=C(N3C(=O)CCC3=O)Oc3cc(N(C)C)ccc32)cc(Br)c1OC (stereo unspecified) |  | 420 |  | 190 |  | 250 |  |
| N#CC1=C(N)Oc2c(ccc3[nH]ccc23)C1c1ccccc1 (stereo unspecified) |  |  |  |  |  | 270 | 3000 |
| COC(=O)C1=C(N)Oc2c(ccc3[nH]ccc23)C1c1cc(Br)c(OC)c(OC)c1 (stereo unspecified) |  | 660 |  | 1000 |  | 1400 |  |
| COc1cc(C2C(C#N)=COc3cc(N(C)C)ccc32)cc(Br)c1OC (stereo unspecified) | 66 | 93 | 51 | 77 | 17 | 65 |  |
| COc1cc(C2C(C#N)=COc3c2ccc2c3ccn2C)cc(Br)c1OC (stereo unspecified) | 6 | 38 | 6 | 34 | 4 | 29 | < 500 |
| COc1cc(C2C(C#N)=C(N)Oc3c2ccc2[nH]ccc32)cc(Br)c1OC (stereo unspecified) |  |  |  |  |  |  | 500 |
| COc1cc(C2C(C#N)=C(NC(=O)Nc3ccccc3)Oc3cc(N(C)C)ccc32)cc(Br)c1OC (stereo unspecified) |  | 84 |  | 93 |  | 68 |  |
